Reference: ChEMBL document CHEMBL1155633, “New lignan glycosides with potent antiinflammatory effect, isolated from Justicia ciliata” (J Nat Prod, 2000)
The source made the active and inactive calls. The rule behind the calls is not given here.

Assays:
[1] = Antiinflammatory activity against mouse […] cells assessed as inhibition of LPS-induced nitrite accumulation at 3 uM treated 1 hr before LPS challenge assessed after 24 hrs; type: functional
Summary of the method: (§1)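 RAW 264.7 macrophages were plated at 2×10^5 cells/well in DMEM with 5% FCS and adhered overnight. They were pretreated 1 h at 37 °C with compound or 0.5% DMSO vehicle, then stimulated with E. coli 0111:B4 LPS 1 μg/mL for 24 h. Medium nitrite was read by Griess reaction (10 min at RT, A550) against an NaNO₂ standard. Mean ± s.e.m., n=3; IC50 from concentration–response.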

N9 [2] = assay: Antiinflammatory activity against mouse N9 cells assessed as inhibition of LPS/IFN-gamma-induced TNFalpha generation treated 1 hr before LPS challenge assessed after 24 hrs; type: functional, cell-based
Summary of the method: (§2)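 TNF-α release assay. Cells were pretreated with compound at 37 °C for 1 h and then stimulated for 24 h. N9 microglia were in Iscove's medium with 2% heat-inactivated FCS at 8×10^4 cells/well and were stimulated with LPS 10 μg/mL. RAW 264.7 cells were in DMEM with 5% FCS at 2×10^5 cells/well and were stimulated with LPS 1 μg/mL. Medium was stored at -70 °C until assay.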

[3] = Antiinflammatory activity against mouse […] cells assessed as inhibition of LPS-induced nitrite accumulation at 30 uM treated 1 hr before LPS challenge assessed after 24 hrs; type: functional; summary of the method: as §1
Mus musculus = species: Mus musculus; assay: Antiinflammatory activity against mouse […] cells assessed as inhibition of LPS-induced TNFalpha generation treated 1 hr before LPS challenge assessed after 24 hrs; type: functional, cell-based; summary of the method: as §2
[4] = Antiinflammatory activity against mouse […] cells assessed as inhibition of LPS-induced nitrite accumulation treated 1 hr before LPS challenge assessed after 24 hrs; type: functional, cell-based; summary of the method: as §1
N9 [5] = assay: Antiinflammatory activity against mouse N9 cells assessed as inhibition of LPS/IFN-gamma-induced nitrite accumulation at 10 uM treated 1 hr before LPS challenge assessed after 24 hrs
N9 [6] = assay: Antiinflammatory activity against mouse N9 cells assessed as inhibition of LPS/IFN-gamma-induced nitrite accumulation at 30 uM treated 1 hr before LPS challenge assessed after 24 hrs
[7] = Antiinflammatory activity against mouse […] cells assessed as inhibition of LPS-induced nitrite accumulation at 10 uM treated 1 hr before LPS challenge assessed after 24 hrs; type: functional; summary of the method: as §1
N9 [8] = assay: Antiinflammatory activity against mouse N9 cells assessed as inhibition of LPS/IFN-gamma-induced nitrite accumulation treated 1 hr before LPS challenge assessed after 24 hrs
[9] = Antiinflammatory activity against mouse […] cells assessed as inhibition of LPS-induced nitrite accumulation at 0.3 mM treated 1 hr before LPS challenge assessed after 24 hrs; type: functional
Summary of the method: (§3)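 RAW 264.7 cells in DMEM with 5% FCS seeded at 2×10^5 cells/well and allowed to adhere overnight. Pretreated 1 h at 37 °C with compound or 0.5% DMSO (final), then stimulated with 1 μg mL⁻¹ E. coli 0111:B4 LPS for 24 h. Medium nitrite measured by Griess reaction (absorbance 550 nm) using an NaNO₂ standard curve. Mean ± s.e.m., n=3.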

[10] = Antiinflammatory activity against mouse […] cells assessed as inhibition of LPS-induced nitrite accumulation at 0.1 mM treated 1 hr before LPS challenge assessed after 24 hrs; type: functional; summary of the method: as §3
[11] = Antiinflammatory activity against mouse […] cells assessed as inhibition of LPS-induced nitrite accumulation at 1 mM treated 1 hr before LPS challenge assessed after 24 hrs; type: functional; summary of the method: as §3

COc1cc2c(O[C@@H]3OC[C@](O)(CO[C@@H]4OC[C@@H](O)[C@H](O)[C@H]4O)[C@H]3O[C@@H]3OC[C@H](O)[C@H](O[C@@H]4OC[C@](O)(CO)[C@H]4O)[C@H]3O)c3c(c(-c4ccc5c(c4)OCO5)c2cc1OC)C(=O)OC3 [CILIATOSIDE B]
inhibition at 3 µM [1]: 20.7% | Activity (N9 [2]): inactive | inhibition at 30 µM [3]: 12.4% | Activity (Mus musculus): inactive | IC50 [4]: 29.4 µM | inhibition at 10 µM (N9 [5]): 42.8% | inhibition at 30 µM (N9 [6]): 36.5% | inhibition at 10 µM [7]: 20.5%

COc1cc2c(O[C@@H]3OC[C@](O)(CO[C@@H]4OC[C@@H](O)[C@H](O)[C@H]4O)[C@H]3O[C@@H]3OC[C@H](O)[C@H](O)[C@H]3O)c3c(c(-c4ccc5c(c4)OCO5)c2cc1OC)C(=O)OC3 [CILIATOSIDE A]
inhibition at 3 µM [1]: 22% | Activity (N9 [2]): inactive | inhibition at 30 µM [3]: 11.9% | Activity (Mus musculus): inactive | IC50 [4]: 27.1 µM | inhibition at 10 µM (N9 [5]): 46.7% | inhibition at 30 µM (N9 [6]): 37.9% | inhibition at 10 µM [7]: 18.7%

COC(=O)[C@@H](N)CCCNC(=N)N[N+](=O)[O-] [L-NAME]
IC50 (N9 [8]): 630 µM | inhibition at 300 µM [9]: 15.6% | inhibition at 100 µM [10]: 16.8% | IC50 [4]: 510 µM | inhibition at 1000 µM [11]: 6.6%
